Experimental data collected from several papers.
Compare with care: the assays were run in different laboratories.

SMILES	system	setting	AUC
CCOc1ccc(Cc2cc([C@@H]3O[C@H](CO)[C@@H](O)[C@H](O)[C@H]3O)ccc2Cl)cc1	human, plasma	oral, 10 mg, multiple doses, steady state	493 ng·h/mL
COc1ccc(Oc2cc(N(C)CCOc3ccc(CC4SC(=O)NC4=O)cc3)ncn2)cc1 (stereo not shown)	male human, plasma	oral, 0.5 mg, multiple doses, once daily, steady state	333 ng·h/mL
Cn1c(=O)oc2ccc(-c3ccc(C[C@@H](C#N)NC(=O)[C@@H]4CNCCCO4)cc3)cc21	male human, plasma	oral, 65 mg, single dose, healthy volunteers	24.7 µM·h
CS(=O)(=O)CCNCc1ccc(-c2ccc3ncnc(Nc4ccc(OCc5cccc(F)c5)c(Cl)c4)c3c2)o1	human, serum	oral, 1250 mg, single dose, fed	27300 ng·h/mL
Cc1ccc(C(=O)N(CCCN)[C@@H](c2oc3cc(Cl)ccc3c(=O)c2Cc2ccccc2)C(C)C)cc1	human, plasma	intravenous, 6 mg/m², single dose, patients, infusion	8150 ng·h/mL
CC(C)(C)OC[C@@H]1C(=O)NCCN1C(=O)C[C@H](N)Cc1cc(F)c(F)cc1F	male human, plasma	oral, 5 mg, multiple doses, steady state	91.4 ng·h/mL
CS(=O)(=O)CCC#N	human, plasma	oral, 300 mg, multiple doses, once daily	260000 ng·h/mL
C[C@@H](c1ccc2nccn2c1)n1nnc2ncc(-c3cnn(C)c3)nc21	human, plasma	oral, 600 mg	12800 ng·h/mL
NS(=O)(=O)NCCNc1nonc1C(=NO)Nc1ccc(F)c(Br)c1	human, plasma	oral, 600 mg, multiple doses, twice daily, steady state, patients	22.9 µM·h
COc1cc(C(=O)NC2CCN(C)CC2)c(F)cc1Nc1ncc(C(F)(F)F)c(Oc2cccc3c2C(=O)N(C)C3)n1	human, plasma	oral, 100 mg, multiple doses, once daily, steady state, patients	16.3 µM·h
